ChEMBL document CHEMBL4196119, “Quinoxaline-Based Linear HCV NS3/4A Protease Inhibitors Exhibit Potent Activity against Drug Resistant Variants” (ACS Med Chem Lett, 2018)

How the values were obtained:
[1] = target: Hepatitis C virus serine protease, NS3/NS4A (Hepatitis C virus, UniProt A3EZI9+D2K2A8, R155K); assay: Inhibition of HCV genotype 1a NS3/4A protease R155K mutant expressed in Escherichia coli BL21(DE3) using Ac-DE-Dap(QXL 520)-EE-Abu-psi-[COO]AS-C(5-FAMsp)-NH2 as substrate preincubated for 1 hr followed by substrate addition; parameters: species or system Hepatitis C virus subtype 1a
How it was run: (§1)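 Enzyme inhibition constants (Ki) were determined against GT1a NS3/4A protease in three forms: wild type, R155K and D168A.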

[2] = target: Hepatitis C virus serine protease, NS3/NS4A (Hepatitis C virus, UniProt A3EZI9+D2K2A8); assay: Inhibition of wild type HCV genotype 1a NS3/4A protease expressed in Escherichia coli BL21(DE3) using Ac-DE-Dap(QXL 520)-EE-Abu-psi-[COO]AS-C(5-FAMsp)-NH2 as substrate preincubated for 1 hr followed by substrate addition; parameters: species or system Hepatitis C virus subtype 1a; how it was run: as §1
[3] = target: Hepatitis C virus serine protease, NS3/NS4A (Hepatitis C virus, UniProt A3EZI9+D2K2A8, D168A); assay: Inhibition of HCV genotype 1a NS3/4A protease D168A mutant expressed in Escherichia coli BL21(DE3) using Ac-DE-Dap(QXL 520)-EE-Abu-psi-[COO]AS-C(5-FAMsp)-NH2 as substrate preincubated for 1 hr followed by substrate addition; parameters: species or system Hepatitis C virus subtype 1a; how it was run: as §1
[4] = system: Hepatitis C virus; assay: Selectivity ratio of EC50 for HCV genotype 1b Con1 harboring HCV genotype 1a H77 NS3 A156T mutant infected in human HuH7 cells to EC50 for HCV genotype 1b Con1 harboring HCV genotype 1a H77 wild type NS3 infected in human HuH7 cells; type: functional, Hepacivirus hominis, isolate Con1
[5] = system: Hepatitis C virus; assay: Selectivity ratio of EC50 for HCV genotype 1b Con1 harboring HCV genotype 1a H77 NS3 D168V mutant infected in human HuH7 cells to EC50 for HCV genotype 1b Con1 harboring HCV genotype 1a H77 wild type NS3 infected in human HuH7 cells; type: functional, Hepacivirus hominis, isolate Con1
[6] = system: Hepatitis C virus; assay: Selectivity ratio of EC50 for HCV genotype 1b Con1 harboring HCV genotype 1a H77 NS3 D168A mutant infected in human HuH7 cells to EC50 for HCV genotype 1b Con1 harboring HCV genotype 1a H77 wild type NS3 infected in human HuH7 cells; type: functional, Hepacivirus hominis, isolate Con1
[7] = system: Hepatitis C virus; assay: Selectivity ratio of EC50 for HCV genotype 1b Con1 harboring HCV genotype 1a H77 NS3 R155K mutant infected in human HuH7 cells to EC50 for HCV genotype 1b Con1 harboring HCV genotype 1a H77 wild type NS3 infected in human HuH7 cells; type: functional, Hepacivirus hominis, isolate Con1
[8] = system: Hepatitis C virus; assay: Antiviral activity against HCV genotype 1b Con1 harboring HCV genotype 1a H77 NS3 D168A mutant infected in human HuH7 cells assessed as inhibition of viral replication after 96 hrs by luciferase reporter gene assay; type: functional, organism-based, Hepacivirus hominis; conditions: isolate Con1, Huh-7, 96 h
How it was run: (§2)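 Cell-based replicon antiviral assays against wild-type HCV and the R155K, A156T, D168A and D168V variants. Potency was expressed as EC50.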

[9] = system: Hepatitis C virus; assay: Antiviral activity against HCV genotype 1b Con1 harboring HCV genotype 1a H77 NS3 R155K mutant infected in human HuH7 cells assessed as inhibition of viral replication after 96 hrs by luciferase reporter gene assay; type: functional, organism-based, Hepacivirus hominis; conditions: isolate Con1, Huh-7, 96 h; how it was run: as §2
[10] = system: Hepatitis C virus; assay: Antiviral activity against HCV genotype 1b Con1 harboring HCV genotype 1a H77 NS3 D168V mutant infected in human HuH7 cells assessed as inhibition of viral replication after 96 hrs by luciferase reporter gene assay; type: functional, organism-based, Hepacivirus hominis; conditions: isolate Con1, Huh-7, 96 h; how it was run: as §2
[11] = system: Hepatitis C virus; assay: Antiviral activity against HCV genotype 1b Con1 harboring HCV genotype 1a H77 wild type NS3 infected in human HuH7 cells assessed as inhibition of viral replication after 96 hrs by luciferase reporter gene assay; type: functional, organism-based, Hepacivirus hominis; conditions: isolate Con1, Huh-7, 96 h; how it was run: as §2
[12] = system: Hepatitis C virus; assay: Antiviral activity against HCV genotype 1b Con1 harboring HCV genotype 1a H77 NS3 A156T mutant infected in human HuH7 cells assessed as inhibition of viral replication after 96 hrs by luciferase reporter gene assay; type: functional, organism-based, Hepacivirus hominis; conditions: isolate Con1, Huh-7, 96 h; how it was run: as §2

Row | SMILES | Ki [1] [nM] | Ki [2] [nM] | Ki [3] [nM] | Ratio EC50 [4] | Ratio EC50 [5] | Ratio EC50 [6] | Ratio EC50 [7] | EC50 [8] [nM] | EC50 [9] [nM] | EC50 [10] [nM] | EC50 [11] [nM] | EC50 [12] [nM]
1 | C=C[C@@H]1C[C@]1(NC(=O)[C@@H]1C[C@@H](Oc2nc3cc(OC)ccc3nc2C(C)C)CN1C(=O)[C@@H](NC(=O)OC(C)(C)C)C(C)(C)C)C(=O)NS(=O)(=O)C1CC1 | 49 | 32 | 1090 | – | – | – | – | – | – | – | – | –
2 | C=C[C@@H]1C[C@]1(NC(=O)[C@@H]1C[C@@H](Oc2nc3cc(OC)ccc3nc2C(F)(F)F)CN1C(=O)[C@@H](NC(=O)OC1CCCC1)C(C)(C)C)C(=O)NS(=O)(=O)C1CC1 | 26 | 34 | 703 | – | – | – | – | – | – | – | – | –
3 | CCc1nc2ccc(OC)cc2nc1O[C@@H]1C[C@H]2C(=O)N[C@]3(C(=O)NS(=O)(=O)C4CC4)C[C@H]3/C=C\CCCCC[C@H](NC(=O)OC(C)(C)C)C(=O)N2C1 | 3.1 | 2 | 91 | 29 | 28 | 19 | 5.5 | – | – | – | – | –
4 | C=C[C@@H]1C[C@]1(NC(=O)[C@@H]1C[C@@H](Oc2nc3cc(OC)ccc3nc2CC)CN1C(=O)[C@@H](NC(=O)OC(C)(C)C)C(C)(C)C)C(=O)NS(=O)(=O)C1(C)CC1 | 14 | 16 | 385 | – | – | – | – | – | – | – | – | –
5 | C=C[C@@H]1C[C@]1(NC(=O)[C@@H]1C[C@@H](Oc2nc3cc(OC)ccc3nc2C(C)C)CN1C(=O)[C@@H](NC(=O)OC(C)(C)C)C(C)(C)C)C(=O)NS(=O)(=O)C1(C)CC1 | 27 | 29 | 1180 | – | – | – | – | – | – | – | – | –
6 | C=C[C@@H]1C[C@]1(NC(=O)[C@@H]1C[C@@H](Oc2nc3cc(OC)ccc3nc2CC)CN1C(=O)[C@@H](NC(=O)OC1CCCC1)C(C)(C)C)C(=O)NS(=O)(=O)C1(C)CC1 | 13 | 6.9 | 145 | – | – | – | – | – | – | – | – | –
7 | C=C[C@@H]1C[C@]1(NC(=O)[C@@H]1C[C@@H](Oc2nc3cc(OC)ccc3nc2Cl)CN1C(=O)[C@@H](NC(=O)OC1CCCC1)C(C)(C)C)C(=O)NS(=O)(=O)C1(C)CC1 | 5.2 | 3.9 | 51 | 53 | 7.4 | 8.1 | 8.7 | 25 | 27 | 23 | 3.1 | 163
8 | C=C[C@@H]1C[C@]1(NC(=O)[C@@H]1C[C@@H](Oc2nc3cc(OC)ccc3nc2C(F)(F)F)CN1C(=O)[C@@H](NC(=O)OC(C)(C)C)C(C)(C)C)C(=O)NS(=O)(=O)C1(C)CC1 | 12 | 46 | 513 | – | – | – | – | – | – | – | – | –
9 | C=C[C@@H]1C[C@]1(NC(=O)[C@@H]1C[C@@H](Oc2nc3cc(OC)ccc3nc2Cl)CN1C(=O)[C@@H](NC(=O)OC(C)(C)C)C(C)(C)C)C(=O)NS(=O)(=O)C1(C)CC1 | 3.8 | 6.1 | 119 | 16 | 1.9 | 4.8 | 1.6 | 30 | 10 | 12 | 6.3 | 100
10 | C=C[C@@H]1C[C@]1(NC(=O)[C@@H]1C[C@@H](Oc2nc3cc(OC)ccc3nc2CC)CN1C(=O)[C@@H](NC(=O)OC1CCCC1)C(C)(C)C)C(=O)NS(=O)(=O)C1CC1 | 15 | 9.8 | 350 | – | – | – | – | – | – | – | – | –
11 | C=C[C@@H]1C[C@]1(NC(=O)[C@@H]1C[C@@H](Oc2nc3cc(OC)ccc3nc2C(F)(F)F)CN1C(=O)[C@@H](NC(=O)OC1CCCC1)C(C)(C)C)C(=O)NS(=O)(=O)C1(C)CC1 | 22 | 22 | 516 | – | – | – | – | – | – | – | – | –
12 | C=C[C@@H]1C[C@]1(NC(=O)[C@@H]1C[C@@H](Oc2nc3cc(OC)ccc3nc2Cl)CN1C(=O)[C@@H](NC(=O)OC(C)(C)C)C(C)(C)C)C(=O)NS(=O)(=O)C1CC1 | 2.2 | 7.8 | 128 | 16 | 1.8 | 5.8 | 1.5 | 38 | 10 | 12 | 6.6 | 107
13 | C=C[C@@H]1C[C@]1(NC(=O)[C@@H]1C[C@@H](Oc2nc3cc(OC)ccc3nc2C(F)(F)F)CN1C(=O)[C@@H](NC(=O)OC(C)(C)C)C(C)(C)C)C(=O)NS(=O)(=O)C1CC1 | 24 | 87 | 723 | – | – | – | – | – | – | – | – | –
14 | C=C[C@@H]1C[C@]1(NC(=O)[C@@H]1C[C@@H](Oc2nc3cc(OC)ccc3nc2C)CN1C(=O)[C@@H](NC(=O)OC(C)(C)C)C(C)(C)C)C(=O)NS(=O)(=O)C1CC1 | 8.5 | 18 | 290 | – | – | – | – | – | – | – | – | –
15 | C=C[C@@H]1C[C@]1(NC(=O)[C@@H]1C[C@@H](Oc2nc3cc(OC)ccc3nc2CC)CN1C(=O)[C@@H](NC(=O)OC(C)(C)C)C(C)(C)C)C(=O)NS(=O)(=O)C1CC1 | 17 | 19 | 642 | 3 | >21 | >21 | 2.1 | > 500 | 50 | > 500 | 24 | 73
16 | C=C[C@@H]1C[C@]1(NC(=O)[C@@H]1C[C@@H]2CN1C(=O)[C@H](C(C)(C)C)NC(=O)O[C@@H]1C[C@H]1CCCCCc1nc3ccc(OC)cc3nc1O2)C(=O)NS(=O)(=O)C1(C)CC1 | – | – | – | – | – | – | – | 11 | 1.9 | 5.3 | 0.12 | 200
17 | C=C[C@@H]1C[C@]1(NC(=O)[C@@H]1C[C@@H](Oc2nc3cc(OC)ccc3nc2C(C)C)CN1C(=O)[C@@H](NC(=O)OC1CCCC1)C(C)(C)C)C(=O)NS(=O)(=O)C1CC1 | 55 | 17 | 985 | – | – | – | – | – | – | – | – | –
18 | C=C[C@@H]1C[C@]1(NC(=O)[C@@H]1C[C@@H](Oc2nc3cc(OC)ccc3nc2C(C)C)CN1C(=O)[C@@H](NC(=O)OC1CCCC1)C(C)(C)C)C(=O)NS(=O)(=O)C1(C)CC1 | 43 | 21 | 1000 | – | – | – | – | – | – | – | – | –
19 | C=C[C@@H]1C[C@]1(NC(=O)[C@@H]1C[C@@H](Oc2nc3cc(OC)ccc3nc2C)CN1C(=O)[C@@H](NC(=O)OC(C)(C)C)C(C)(C)C)C(=O)NS(=O)(=O)C1(C)CC1 | 14 | 14 | 265 | – | – | – | – | – | – | – | – | –
